“Also recorded” adds a separate entry of the source.
Experiments:
AChE [1] = biological target: T1, AChE (Homo sapiens, UniProt P22303); experiment: In vitro AChE inhibitory activity; type: biochemical; details: for AChE IC50: mean ± SD (n = 3)
[2] = Metal chelating activity by UV-visible spectrometry, mole ratio method; type: physicochemical; details: UV 200-600 nm, methanol, 5d 20 μM, Fe3+ 0-50 μM, 30 min room temperature
Outline: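 Test compound (20 μM in absolute methanol) was titrated with FeCl3 (0–50 μM Fe3+) and incubated 30 min at room temperature. UV absorption from 200 to 600 nm was recorded with and without Fe3+ in a 1 cm quartz cuvette. Complex stoichiometry was taken from the mole ratio method.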

AChE [3] = biological target: T1, AChE; experiment: Kinetic characterization of AChE inhibition; type: biochemical
BuChE = BuChE (Homo sapiens, UniProt P06276); experiment: In vitro BuChE inhibitory activity; type: biochemical; details: for BuChE IC50: mean ± SD (n = 3)
Sequence of BuChE (P06276 29-602): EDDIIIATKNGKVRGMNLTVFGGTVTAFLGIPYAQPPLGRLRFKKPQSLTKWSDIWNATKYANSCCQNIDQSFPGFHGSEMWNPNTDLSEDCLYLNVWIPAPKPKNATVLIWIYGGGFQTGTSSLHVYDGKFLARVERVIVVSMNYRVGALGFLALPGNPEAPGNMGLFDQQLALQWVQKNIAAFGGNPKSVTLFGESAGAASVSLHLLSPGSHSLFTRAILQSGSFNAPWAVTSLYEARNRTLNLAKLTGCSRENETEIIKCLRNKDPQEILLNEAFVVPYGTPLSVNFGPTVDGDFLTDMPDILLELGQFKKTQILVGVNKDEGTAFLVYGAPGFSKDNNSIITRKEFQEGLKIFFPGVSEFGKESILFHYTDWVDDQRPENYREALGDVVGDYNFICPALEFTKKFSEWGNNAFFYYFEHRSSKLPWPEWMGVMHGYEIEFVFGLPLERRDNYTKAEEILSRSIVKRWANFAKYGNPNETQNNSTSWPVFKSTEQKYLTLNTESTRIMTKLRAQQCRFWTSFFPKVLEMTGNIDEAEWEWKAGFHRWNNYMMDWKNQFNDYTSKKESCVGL

BACE1 = BACE1 (Homo sapiens, UniProt P56817); experiment: BACE1 inhibitory activity, FRET-based assay kit; type: biochemical
Sequence of BACE1 (P56817 46-501): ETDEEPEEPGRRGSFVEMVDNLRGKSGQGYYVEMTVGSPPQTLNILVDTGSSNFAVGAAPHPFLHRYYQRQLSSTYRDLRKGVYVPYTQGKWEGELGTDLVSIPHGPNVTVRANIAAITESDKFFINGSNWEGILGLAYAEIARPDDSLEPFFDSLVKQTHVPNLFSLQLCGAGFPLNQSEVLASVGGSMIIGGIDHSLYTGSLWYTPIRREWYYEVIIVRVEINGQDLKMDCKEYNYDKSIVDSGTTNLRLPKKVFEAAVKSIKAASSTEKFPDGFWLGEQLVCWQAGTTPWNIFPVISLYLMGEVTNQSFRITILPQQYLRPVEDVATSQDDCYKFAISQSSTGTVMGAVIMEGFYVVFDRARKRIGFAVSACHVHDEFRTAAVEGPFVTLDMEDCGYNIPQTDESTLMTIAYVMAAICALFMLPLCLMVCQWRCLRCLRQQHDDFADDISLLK

T1 sequence (P22303 32-614): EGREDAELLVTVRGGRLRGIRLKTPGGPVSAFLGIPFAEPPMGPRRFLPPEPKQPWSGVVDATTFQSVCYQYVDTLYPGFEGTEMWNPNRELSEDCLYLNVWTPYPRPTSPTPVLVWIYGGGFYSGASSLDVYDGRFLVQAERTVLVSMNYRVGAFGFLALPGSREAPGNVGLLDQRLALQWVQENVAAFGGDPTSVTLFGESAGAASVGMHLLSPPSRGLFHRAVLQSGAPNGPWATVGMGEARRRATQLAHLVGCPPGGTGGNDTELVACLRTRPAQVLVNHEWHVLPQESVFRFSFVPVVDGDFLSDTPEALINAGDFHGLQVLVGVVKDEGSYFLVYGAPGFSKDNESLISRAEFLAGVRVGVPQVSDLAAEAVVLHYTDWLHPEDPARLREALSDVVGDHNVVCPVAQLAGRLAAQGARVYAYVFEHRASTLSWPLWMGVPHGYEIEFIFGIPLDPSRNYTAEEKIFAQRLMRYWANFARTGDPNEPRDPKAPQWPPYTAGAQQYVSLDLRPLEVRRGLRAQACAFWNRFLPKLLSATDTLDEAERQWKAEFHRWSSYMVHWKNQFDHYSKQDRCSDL

Compound: Cn1cc(-c2cc(C(=O)NN=Cc3ccccc3Cl)no2)c2ccccc21 [Compound 5i, N'-(2-Chlorobenzylidene)-5-(1-methyl-1H-indol-3-yl)isoxazole-3-carbohydrazide]
- AChE IC50 (AChE [1]): no potency

Compound: COc1cccc(C=NNC(=O)c2cc(-c3cn(C)c4ccccc34)on2)c1O [Compound 5g, N'-(2-Hydroxy-3-methoxybenzylidene)-5-(1-methyl-1H-indol-3-yl)isoxazole-3-carbohydrazide]
- IC50 (AChE [1]): 63.8 ± 4.04 µM

Compound: COc1cccc(C=NNC(=O)c2cc(-c3cn(C)c4ccccc34)on2)c1 [Compound 5d, N'-(3-Methoxybenzylidene)-5-(1-methyl-1H-indol-3-yl)isoxazole-3-carbohydrazide]
- metal chelating ability against Fe3+ [2]: had biometal chelation ability
- Ki (AChE [3]): 19.3 µM
- inhibition pattern on AChE (AChE [3]; Lineweaver-Burk: Km increased, Vmax unchanged): competitive
- BuChE IC50 (BuChE): no notable inhibition; also recorded: no potency
- IC50 (AChE [1]): 29.5 ± 0.31 µM
- IC50 (BACE1): 2.85 ± 0.09 µM

Compound: Cn1cc(-c2cc(C(=O)NN=Cc3ccccc3F)no2)c2ccccc21 [Compound 5h, N'-(2-Fluorobenzylidene)-5-(1-methyl-1H-indol-3-yl)isoxazole-3-carbohydrazide]
- AChE IC50 (AChE [1]): no potency

Compound: Cn1cc(-c2cc(C(=O)NN=Cc3cccc([N+](=O)[O-])c3)no2)c2ccccc21 [Compound 5k, N'-(3-Nitrobenzylidene)-5-(1-methyl-1H-indol-3-yl)isoxazole-3-carbohydrazide]
- IC50 (BuChE): 71.3 ± 0.76 µM

Compound: Cn1cc(-c2cc(C(=O)NN=Cc3ccccc3O)no2)c2ccccc21 [Compound 5b, N'-(2-Hydroxybenzylidene)-5-(1-methyl-1H-indol-3-yl)isoxazole-3-carbohydrazide]
- IC50 (BuChE): 92.8 ± 2.29 µM
- IC50 (BACE1): 2.79 ± 0.52 µM

Compound: Cn1cc(-c2cc(C(=O)NN=Cc3cccc(Br)c3)no2)c2ccccc21 [Compound 5j, N'-(3-Bromobenzylidene)-5-(1-methyl-1H-indol-3-yl)isoxazole-3-carbohydrazide]
- AChE IC50 (AChE [1]): no potency
- IC50 (BACE1): 1.99 ± 0.15 µM

Compound: Cn1cc(-c2cc(C(=O)NN=Cc3ccccc3)no2)c2ccccc21 [Compound 5a, N'-Benzylidene-5-(1-methyl-1H-indol-3-yl)isoxazole-3-carbohydrazide]
- BuChE IC50 (BuChE): no inhibitory potencies
- AChE IC50 (AChE [1]): no inhibitory potencies
